In PMC3240942 (Molecular cell, 2011):
Substitutions are numbered along the chain they refer to. Where no end group is shown, it is not given here.

How the values were obtained:
Sirt1 [1] = molecular target: T1, Sirt1 (Mus musculus, UniProt Q923E4); assay: Lineweaver-Burk kinetics of Sirt1; format: biochemical; details: Sirt1 substrate/cofactor, under our reaction conditions
T1 sequence (Q923E4 1-737): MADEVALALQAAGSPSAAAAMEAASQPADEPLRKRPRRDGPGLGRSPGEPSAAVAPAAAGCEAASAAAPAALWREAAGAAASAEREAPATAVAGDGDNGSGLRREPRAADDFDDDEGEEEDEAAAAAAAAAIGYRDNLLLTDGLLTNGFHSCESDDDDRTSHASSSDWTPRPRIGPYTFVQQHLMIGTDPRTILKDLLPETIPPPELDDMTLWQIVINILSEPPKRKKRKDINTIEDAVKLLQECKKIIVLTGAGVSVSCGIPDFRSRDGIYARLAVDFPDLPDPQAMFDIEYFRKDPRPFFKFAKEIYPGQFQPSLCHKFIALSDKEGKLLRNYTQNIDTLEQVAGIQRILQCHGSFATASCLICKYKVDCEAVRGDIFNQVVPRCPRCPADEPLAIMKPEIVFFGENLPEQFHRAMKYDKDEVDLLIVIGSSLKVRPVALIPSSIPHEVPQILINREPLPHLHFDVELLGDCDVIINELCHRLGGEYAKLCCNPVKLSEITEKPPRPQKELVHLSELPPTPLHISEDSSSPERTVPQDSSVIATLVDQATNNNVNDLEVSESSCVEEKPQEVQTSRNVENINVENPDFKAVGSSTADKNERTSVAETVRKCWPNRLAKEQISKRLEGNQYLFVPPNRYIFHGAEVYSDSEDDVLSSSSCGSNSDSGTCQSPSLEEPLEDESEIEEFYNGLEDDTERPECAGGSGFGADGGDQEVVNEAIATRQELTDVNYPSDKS
Method in brief: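 His-Sirt1 (2 μg) was pre-incubated 5 min at room temperature in HEPES pH 7.0 buffer with mutant ESA peptide at 0, 60, 120 or 240 μM. Ac-K16 H4 fluorogenic dipeptide was varied at 500 μM NAD+, or NAD+ was varied at 100 μM substrate. Reactions ran 25 min at 37 °C and were stopped with nicotinamide developer; ex 355/em 460 nm, no-NAD+ blank subtracted. Triplicates. Kis/Kii came from a double-reciprocal noncompetitive model fit, Km from the same analysis, kcat from a Michaelis–Menten fit.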

Sirt1 [2] = molecular target: T1, Sirt1; details: 2007, cited from earlier work; for reported Sirt1 activation: ref Howitz et al., 2003, Milne et al.
Ac-H4 peptide = assay: Pull-down with streptavidin-immobilized Ac-H4 peptide; format: binding
Method in brief: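 Biotinylated peptide (mutant ESA or acetyl-H4) was bound to streptavidin agarose for 1 h at room temperature, washed, and held in PBS/1% Triton X-100. Beads (30 μl) took 2 μg GST-fused or His-tagged protein for 2 h at room temperature. Beads were washed with PBS/1% Triton/200 mM NaCl and eluted in β-ME SDS buffer at 95 °C for 10 min. Blots ran on 4–12% SDS-PAGE; biotin-only beads were the control.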

[3] = tested on: Lys 382 acetylated-p53 (Ac-p53); assay: Deacetylation of Lys 382 acetylated-p53 by recombinant WT/mutant Sirt1; format: biochemical, mouse Sirt1; details: recombinant Sirt1 2 μg, acetylated GST-p53 0.2 μg, 0.5 mM NAD+, pH 7.0, 37 °C; immunoblot
Method in brief: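 Recombinant His-tagged WT or C-terminally truncated/point-mutant mouse Sirt1 (2 μg) incubated with acetylated GST-p53 (0.2 μg) and 0.5 mM NAD+ in 50 mM HEPES pH 7.0, 1 mM DTT, 10 mM MgCl2, 200 mM NaCl plus protease/phosphatase inhibitors. Reactions ran at 37 °C for indicated times and were stopped with SDS sample buffer. Read-out: immunoblot with acetyl-K382 p53 antibody; loading checked by Coomassie, Ponceau S or Western blot.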

GST-Ac-p53 = assay: Pull-down of Sirt1 / core fragments with GST-Ac-p53; format: binding; details: in vitro pull-down
Method in brief: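 In vitro pull-downs with GST-Ac-p53 or GST alone as negative control. Recombinant Flag-tagged full-length or ΔESA (a.a. 631-655 deleted) Sirt1 pulled down with anti-Flag, bound GST-Ac-p53 detected by GST immunoblot, and Sirt1 shown by Coomassie. Alternatively, core (a.a. 184-510) or Core-ESA with GST-Ac-p53 (2 μg each) in GST pull-down, bound core detected by Sirt1 immunoblot.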

Flag-p65 (NF-κB) = assay: Co-immunoprecipitation of Sirt1 with Flag-p65 in Hela cells; format: cell-based; details: V5-tagged Sirt1
Method in brief: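 Transient co-transfection of HeLa cells with Flag-NF-κB p65 plus V5-tagged full-length or ΔESA Sirt1. p65 was pulled down with anti-Flag, and bound Sirt1 was detected by anti-V5 immunoblot alongside input levels.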

[4] = molecular target: T2, Sirt1 deacetylase core (Core, a.a. 184-510) (mouse, UniProt Q923E4 184-510); assay: pull-down
T2 sequence (looked up): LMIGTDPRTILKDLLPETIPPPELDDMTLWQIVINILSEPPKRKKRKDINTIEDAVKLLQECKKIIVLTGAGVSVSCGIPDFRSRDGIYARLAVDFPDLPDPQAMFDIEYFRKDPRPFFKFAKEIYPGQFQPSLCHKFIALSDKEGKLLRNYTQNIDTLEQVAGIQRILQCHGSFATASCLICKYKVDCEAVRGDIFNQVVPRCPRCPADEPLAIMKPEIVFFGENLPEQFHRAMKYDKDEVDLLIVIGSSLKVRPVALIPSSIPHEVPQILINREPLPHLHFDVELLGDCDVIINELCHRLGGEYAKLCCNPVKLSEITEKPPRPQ

[5] = molecular target: T3, Sirt1 fragment F1b (the Sirtuin domain, a.a. 236-490) (mouse, UniProt Q923E4 236-490); assay: pull-down
T3 sequence (looked up): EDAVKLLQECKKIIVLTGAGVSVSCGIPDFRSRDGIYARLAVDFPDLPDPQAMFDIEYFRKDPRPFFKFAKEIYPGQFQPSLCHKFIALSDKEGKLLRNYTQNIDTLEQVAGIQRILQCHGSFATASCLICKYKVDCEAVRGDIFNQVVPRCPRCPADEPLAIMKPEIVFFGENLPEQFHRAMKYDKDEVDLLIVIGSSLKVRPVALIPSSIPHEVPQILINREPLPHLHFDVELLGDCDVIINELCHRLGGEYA

## NC(=O)c1ccc[n+]([C@@H]2O[C@H](COP(=O)([O-])OP(=O)(O)OC[C@H]3O[C@@H](n4cnc5c(N)ncnc54)[C@H](O)[C@@H]3O)[C@@H](O)[C@H]2O)c1 [NAD^+, reference compound]
Sirt1 [1]
  Km: 203 µM

## O=C(Nc1ccccc1-c1cn2c(CN3CCNCC3)csc2n1)c1cnc2ccccc2n1 [SRT1720, reference compound]
Sirt1 [2]
  reported Sirt1 activation: reported to activate Sirt1

## GST-ESA: ESA fused to GST (QYLFVPPNRYIFHGAEVYSDSEDDV; also: fused to GST, end not given here)
Ac-H4 peptide
  binding to Ac-H4 peptide: not to either GST-ESA or GST alone

## Oc1ccc(/C=C/c2cc(O)cc(O)c2)cc1 [resveratrol, reference compound]
Sirt1 [2]
  reported Sirt1 activation: reported to activate Sirt1

B1: Core-ESA: ESA region attached to the deacetylase core (protein)
chain: LMIGTDPRTILKDLLPETIPPPELDDMTLWQIVINILSEPPKRKKRKDINTIEDAVKLLQECKKIIVLTGAGVSVSCGIPDFRSRDGIYARLAVDFPDLPDPQAMFDIEYFRKDPRPFFKFAKEIYPGQFQPSLCHKFIALSDKEGKLLRNYTQNIDTLEQVAGIQRILQCHGSFATASCLICKYKVDCEAVRGDIFNQVVPRCPRCPADEPLAIMKPEIVFFGENLPEQFHRAMKYDKDEVDLLIVIGSSLKVRPVALIPSSIPHEVPQILINREPLPHLHFDVELLGDCDVIINELCHRLGGEYAKLCCNPVKLSEITEKPPRPQQYLFVPPNRYIFHGAEVYSDSEDDV
modifications: left off: His tag, end not stated, kept
[3]
  deacetylase activity against Ac-p53: restored deacetylase activity
GST-Ac-p53
  binding to GST-Ac-p53: increases the deacetylase core-Ac-p53 interaction
Ac-H4 peptide
  binding to Ac-H4 peptide: increases the deacetylase core-Ac-H4 interaction

B2: Core-GPDR: GPDR-mutated ESA region attached to the Core (protein)
chain: B1 chain with G341P, D347R
Ac-H4 peptide
  binding to Ac-H4 peptide: interacted poorly with the Ac-H4 peptide

B3: AROS: Active Regulator of Sirt1 (protein, UniProt Q86WX3 1-136, looked up)
Active regulator of SIRT1: MSAALLRRGLELLAASEAPRDPPGQAKPRGAPVKRPRKTKAIQAQKLRNSAKGKVPKSALDEYRKRECRDHLRVNLKFLTRTRSTVAESVSQQILRQNRGRKACDRPVAKTKKKKAEGTVFTEEDFQKFQQEYFGS
Sirt1 [2]; binds to N-terminal domain of Sirt1, ref Kim et al.
  effect on Sirt1 activity: activates its activity

B4: WT Sirt1: wild-type full-length Sirt1 (protein)
chain: T1 sequence (Q923E4 1-737)
modifications: left off: His tag, end not stated, kept
Flag-p65 (NF-κB)
  co-immunoprecipitation with Flag-p65: readily co-immunoprecipitated with Flag-p65
Ac-H4 peptide
  binding to Ac-H4 peptide: Ac-H4 peptide bound to full-length Sirt1

## QYLFVPPNRYIFHGAEVYSDSEDDV (peptide, UniProt Q923E4 631-655, looked up, also: biotin-tagged, position not given here) [ESA peptide (biotin-tagged peptide of the region essential for Sirt1 activity, a.a. 631-655)]
[4]
  binding result: binds
[5]
  binding result: binds

B5: deacetylase core: a.a. 184-510 of Sirt1 (protein)
chain: T2 sequence (looked up)
modifications: left off: His tag, end not stated, kept
[3]
  deacetylase activity against Ac-p53: no catalytic activity
